Measured values from PubChem BioAssay AID617 (SRMLSC, 2007).

Each compound was assayed on E. coli BW25113 ΔtolC growth inhibition, OD615 (assay: E. coli ΔtolC antibacterial growth inhibition – strain BW25113 ΔtolC::kan, dose response (AID 617)).
Method in brief: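 Test system: E. coli BW25113 ΔtolC::kan bacteria | Amount: 1:1000 diluted subculture inoculum | Medium: LB plus kanamycin | Timing: 20 h exposure at 37 °C | Signal: Absorbance at 615 nm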

First: CN(C)c1nc(SCCOC(=O)Nc2ccccc2)nc(N(C)C)n1
Second: CCOC(=O)c1c(-c2ccccc2)nnn1-c1nc(OCC)nc(N2CCCCC2)n1
The IC50 of the first is 1.7-fold lower: 12 µM for the first, 20.7 µM for the second. The first is the more potent here.

Compared with `Cc1ccccc1OCCCN1C(=O)C(=O)c2cccc(C)c21`, `COc1ccccc1-c1cc(C(=O)NCc2ccccc2)no1` is 6-fold lower in IC50: 103 µM for the first, 17.1 µM for the second.

Compared with `O=C(COC(=O)c1ccc(Oc2ccccc2)cc1)Nc1nnc(-c2ccccc2)o1`, `c1ccc(-c2ccccc2-c2nc(-c3cccnc3)no2)cc1` is 14-fold higher in IC50: 0.96 µM for the first, 13.9 µM for the second.

First: O=C(CCC1CCCC1)c1c(O)c2ccccc2oc1=O
Second: CCc1nc2ccccc2c(=O)n1NC(=O)c1c(O)c2cccc3c2n(c1=O)CCC3
The IC50 of the first is 13-fold lower: 0.96 µM for the first, 12.2 µM for the second. The first is the more potent here.

`COc1cc(/C=C(/C#N)c2ccc(F)cc2)ccc1OCc1ccc(C(=O)O)o1` and `O=C(NCc1ccc2c(c1)OCO2)c1ccc(-c2ccc(Cl)cc2)o1` are within 1.5-fold of each other in IC50: 4.94 µM for the first, 5.02 µM for the second.

`O=C(NCc1ccco1)c1ccc(S(=O)(=O)N2CCCc3ccccc32)cc1` and `Cc1ccccc1C1=NCC(=O)N(CC(=O)NCc2ccco2)c2sc3c(c21)CCCC3` are within 1.5-fold of each other in IC50: 30.2 µM for the first, 28.6 µM for the second.

`CC(C)N1CCC2(CC1)N=C(c1ccc3c(c1)OCO3)CC(c1cc(Cl)ccc1O)N2` (stereo unspecified) and `c1ccc2c(c1)oc1c(N3CCN(Cc4ccc5c(c4)OCO5)CC3)ncnc12` are within 1.5-fold of each other in IC50: 9.86 µM for the first, 10.9 µM for the second.

First: Cc1cccc(Cn2c(=O)c3c(nc4n3CCCN4Cc3ccccc3)n(C)c2=O)c1
Second: CCn1cc(C(=O)OC(C)C(=O)Nc2c(C)n(C)n(-c3ccccc3)c2=O)c(=O)c2ccc(C)nc21 (stereo unspecified)
The IC50 of the first is 1.6-fold higher: 20 µM for the first, 12.7 µM for the second.

Going from `O=S1(=O)Nc2c(ccc3cccnc23)-c2ccccc21` to `c1ccc(-c2nc(NCc3ccco3)c3ccccc3n2)nc1`, the IC50 rises from 1.31 µM to 5.54 µM (4.2-fold).

Going from `CCCCCSc1nnc(-c2cc(Br)ccc2N)c(=O)[nH]1` to `O=c1[nH]c(NCCCO)nc2c1C1(CCCC1)Cc1ccccc1-2`, the IC50 rises from 5.1 µM to 8.77 µM (1.7-fold). The first is the more potent here.

Going from `COc1ccc2c(c1)CCc1c(C(=O)N3CCc4ccccc4C3)noc1-2` to `O=C(CSc1nc2ccccc2o1)Nc1ccccc1N1CCCCCC1`, the IC50 rises from 5.76 µM to 11.7 µM (2-fold).

Going from `Cc1c(C(=O)OC2CCCC2C)[nH]c2c1C(=O)CCC2` (stereo unspecified) to `CCN(C1CCCCC1)S(=O)(=O)c1ccc(OC)c(C)c1`, the IC50 rises from 0.38 µM to 16.9 µM (44-fold).

Going from `Cc1cc(N2CCN(c3ccccc3)CC2)nc(-n2nc(C)cc2C)n1` to `CCOC(=O)N1CCN(c2nc(N(c3ccccc3)c3ccccc3)nc(-n3ccnc3)n2)CC1`, the IC50 rises from 7.6 µM to 20.3 µM (2.7-fold).

Going from `CCN(c1ccccc1)S(=O)(=O)c1ccc(NCC2COc3ccccc3O2)nc1` (stereo unspecified) to `O=S(=O)(Nc1nnc(-c2ccccc2)s1)c1ccc(Cl)cc1`, the IC50 falls from 14.8 µM to 3.74 µM (4-fold).

`COc1cccc(N2CCN(CC(=O)Nc3nc4c(s3)CC(C)CC4)CC2)c1` (stereo unspecified) and `Cc1cc(C)c(C#N)c(N2CCN(CCOc3ccc(Cl)cc3)CC2)n1` are the same in IC50: 10.4 µM for the first, 10.4 µM for the second.

Compared with `Cc1cc(SCC#N)n2nc(C)c(-c3ccccc3)c2n1`, `O=C(Nc1nc(-c2ccccc2)cs1)c1cccs1` is 8.2-fold lower in IC50: 48.5 µM for the first, 5.9 µM for the second. The second is the more potent here.

`CCCOc1ccccc1C1CC(=O)Nc2cc3c(cc21)OCCO3` (stereo unspecified) and `COc1ccc(CN(Cc2cc3cc4c(cc3[nH]c2=O)OCO4)C(=O)NC2CCCCC2)cc1` are within 1.5-fold of each other in IC50: 24.1 µM for the first, 20.2 µM for the second.

First: Cn1cccc1C(=O)Nc1nc(-c2ccccn2)cs1
Second: Cn1c(NC(=O)c2ccccc2NC(=O)C(C)(C)C)nc2ccccc21
The IC50 of the first is 3.8-fold lower: 2.42 µM for the first, 9.13 µM for the second. The first is the more potent here.

Going from `Cc1cccc(N2C(N)=C(C#N)C(C#N)(C#N)C2c2ccccc2)c1` (stereo unspecified) to `O=C1CC(c2ccco2)CC2=C1C1c3ccccc3C(=O)N1c1ccccc1N2` (stereo unspecified), the IC50 rises from 13.3 µM to 22.7 µM (1.7-fold). The first is the more potent here.

Going from `O=C(CN(C(=O)CNC(=O)c1ccco1)c1ccc(Cl)c(Cl)c1)NC1CCCCC1` to `O=C(Nc1ccc(Cl)cc1)NC1CCCC1Cc1ccco1` (stereo unspecified), the IC50 falls from 28.1 µM to 3.63 µM (7.7-fold).

First: CCCOc1ccc2c3c(c(=O)oc2c1OCCC)CCC3
Second: O=C(Nc1nc2ccccc2n1CCOc1ccc(Cl)cc1)c1ccco1
The IC50 of the first is 1.7-fold lower: 14.5 µM for the first, 25.2 µM for the second.

Going from `O=C(Nc1ccc2oc(Cc3ccc(Cl)cc3)nc2c1)c1cccnc1` to `CC(Nc1ccc(Br)cn1)c1cc(Cl)ccc1O` (stereo unspecified), the IC50 falls from 53.9 µM to 5.61 µM (9.6-fold). The second is the more potent here.

Compared with `CNc1nc(Nc2ccc(C(C)=O)cc2)nc(OC(C(F)(F)F)C(F)(F)F)n1`, `N#CC1=C(N)SC(N)=C(C#N)C1CCC1CCCCC1` is 5.5-fold lower in IC50: 20.1 µM for the first, 3.65 µM for the second. The second is the more potent here.
